Assay [1] concerns the target GABA-A receptor; anion channel. In words: Inhibition of binding of tert-butyl bicyclophosphorothionate ([35 S]TBPS) at Gamma-aminobutyric acid A receptor from rat whole brain membranes. The format is cell membranes, Membrane.
Another assay deals with Mus musculus. In words: Hypnotic dose required to cause a loss of righting reflex for a minimum period of 30 s in 50 percent of treated mice after intravenous administration. The format is functional. The method in brief: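 Mice given steroid intravenously. The endpoint was loss of righting reflex lasting at least 30 s. The dose producing this in 50% of treated mice (HD50) was derived by probit analysis and expressed in µmol·kg-1.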

Structures are written as SMILES.

For orientation: IC50 means the concentration that gives 50% inhibition. Read a low IC50 as inhibition by little substance. In assay [1], `C[C@]12CC[C@@H](O)C[C@@H]1CC[C@@H]1[C@@H]2CC[C@]2(C)[C@@H](C(=O)CO)CC[C@@H]12` had an IC50 of 0.192 µM. Moreover, in the assay with Mus musculus, the HD50 was 18.5 µM/kg.

The compound `C[C@]12CC[C@@H](O)C[C@@H]1CC[C@@H]1[C@@H]2CC[C@@]2(C)[C@H]1CC[C@@]21CCO1` displayed a half-inhibitory concentration (IC50) in assay [1] of 0.232 µM. The compound also displayed an HD50 with Mus musculus of 62.8 µM/kg.

`C[C@]12CC[C@@H](O)C[C@H]1CC[C@@H]1[C@@H]2CC[C@@]2(C)[C@H]1C[C@@H]1O[C@@H]12` displayed an IC50 in assay [1] of 0.159 µM. In the assay with Mus musculus, this compound registered an HD50 of 38 µM/kg.

In assay [1], `C[C@]12CC[C@@H](O)C[C@@H]1CC[C@@H]1[C@@H]2CC[C@@]2(C)[C@H]1C[C@@H]1CO[C@@H]12` came in with a concentration for half-maximal inhibition (IC50) of 2.53 µM. The HD50 in the assay with Mus musculus amounted to 146.9 µM/kg.

`C[C@]12CC[C@@H](O)C[C@@H]1CC[C@@H]1[C@@H]2CC[C@]2(C)[C@@H]3O[C@@H]3C[C@@H]12`: the IC50 in assay [1] is 5.35 µM. Moreover, the HD50 with Mus musculus stood at 68.4 µM/kg.

`C[C@]12CC[C@@H](O)C[C@@H]1CC[C@@H]1[C@@H]2CC[C@@]2(C)[C@H]1C[C@@H]1O[C@@H]12` yielded a concentration for half-maximal inhibition (IC50) in assay [1] of 0.255 µM. For the same compound, in the assay on Mus musculus, the HD50 was 17.3 µM/kg.

In the case of `C[C@]12CC[C@@H](O)C[C@@H]1CC[C@@H]1[C@@H]2CC[C@@]2(C)[C@H](C#N)CC[C@@H]12`, in assay [1], the 50% inhibitory concentration (IC50) turned out to be 1.24 µM. The same compound had an HD50 with Mus musculus of 114.9 µM/kg.

On to `C[C@]12CC[C@H]3[C@@H](CC[C@H]4CC(O)CC[C@@]43C)[C@@H]1CC(=O)C2` (stereo not given in full), for which, in the assay with Mus musculus, the HD50 was 134.7 µM/kg.

Regarding `CO[C@H]1CC[C@H]2[C@@H]3CC[C@H]4C[C@H](O)CC[C@]4(C)[C@H]3CC[C@]12C`, in assay [1], the IC50 was determined as 0.21 µM. This compound returned an HD50 in the assay with Mus musculus of 23.1 µM/kg.

`C[C@]12CC[C@@H](O)C[C@@H]1CC[C@@H]1[C@@H]2CC[C@@]2(C)[C@H]1CC[C@@]21CO1` showed a 50% inhibitory concentration (IC50) in assay [1] of 0.055 µM. The HD50 in the assay with Mus musculus stood at 19.8 µM/kg.

The compound `C[C@]12CC[C@@H](O)C[C@H]1CC[C@@H]1[C@@H]2CC[C@@]2(C)[C@H]1CC[C@@]21CO1` returned an IC50 in assay [1] of 0.221 µM. This compound also displayed an HD50 in the assay with Mus musculus of 22.6 µM/kg.

Consider `CC(=O)[C@H]1CC[C@H]2[C@@H]3CC[C@H]4C[C@H](O)CC[C@]4(C)[C@H]3C(=O)C[C@]12C` [ALFAXALONE], for which the HD50 in the assay on Mus musculus is 6.3 µM/kg.

In assay [1], `C[C@]12CC[C@@H](O)C[C@@H]1CC[C@@H]1[C@@H]2CC[C@]2(C)[C@@H](O)CC[C@@H]12` [ANDROSTANDIOL] showed an IC50 of 1.87 µM. In the assay on Mus musculus, the HD50 stood at 239.4 µM/kg.

In assay [1], `C[C@]12CC[C@@H](O)C[C@@H]1CC[C@@H]1[C@@H]2CC[C@]2(C)C(=O)CC[C@@H]12` [ANDROSTERONE] showed a 50% inhibitory concentration (IC50) of 1.37 µM. Moreover, the HD50 in the assay on Mus musculus was 68.9 µM/kg.

The compound `CC(=O)[C@H]1CC[C@H]2[C@@H]3CC[C@H]4C[C@H](O)CC[C@]4(C)[C@H]3CC[C@]12C` [BREXANOLONE] came in with an IC50 in assay [1] of 0.155 µM. For the same compound, the HD50 with Mus musculus was determined as 10 µM/kg.

Turning to `CC(=O)[C@H]1CC[C@H]2[C@@H]3CC[C@@H]4C[C@H](O)CC[C@]4(C)[C@H]3CC[C@]12C` [ELTANOLONE], the IC50 in assay [1] came out at 0.145 µM. For the same compound, the HD50 in the assay on Mus musculus is 9.5 µM/kg.
